The source made the active and inactive calls. No cut-off for these calls is given here.
Biological target: Beta-2 adrenergic receptor (Canis lupus familiaris, UniProt P54833)
Type: cell membranes
Conditions: not given

Chain of Beta-2 adrenergic receptor (P54833 whole entry): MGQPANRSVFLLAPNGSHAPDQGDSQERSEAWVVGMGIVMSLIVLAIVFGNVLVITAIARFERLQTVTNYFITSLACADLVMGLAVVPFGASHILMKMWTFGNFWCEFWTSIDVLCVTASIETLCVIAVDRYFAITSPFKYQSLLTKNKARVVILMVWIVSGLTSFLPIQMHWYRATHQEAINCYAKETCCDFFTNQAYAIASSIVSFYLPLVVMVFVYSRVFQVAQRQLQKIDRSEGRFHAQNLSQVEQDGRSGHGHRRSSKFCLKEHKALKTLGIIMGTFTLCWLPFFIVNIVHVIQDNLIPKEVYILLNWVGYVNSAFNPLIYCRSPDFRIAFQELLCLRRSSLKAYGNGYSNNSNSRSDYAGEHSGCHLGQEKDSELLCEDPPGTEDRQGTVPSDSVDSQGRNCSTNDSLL

Point of comparison: `Clc1ccccc1N1CCNCC1`, IC50 16 µM. Against it:
- CS(=O)(=O)Nc1ccc(CNCC2CN(c3ccccc3)CCN2)cc1 (configuration not stated) — 3.5-fold lower, 4.6 µM
- c1ccc(N2CCNCC2)cc1 [PHENYLPIPERAZINE] — higher, > 100 µM
- CC(=O)c1ccc(N2CCNCC2)cc1 — higher, > 100 µM
- CS(=O)(=O)Nc1ccc(NC(=O)C2CN(c3ccccc3)CCN2)cc1 (configuration not stated) — higher, > 100 µM
- Cc1ccc(N2CCNCC2)cc1 — higher, > 100 µM
- CS(=O)(=O)Nc1ccc(C(=O)NCC2CN(c3cccc(Cl)c3)CCN2)cc1 (configuration not stated) — 4.2-fold lower, 3.8 µM
- Cc1cccc(N2CCNCC2)c1 — 2.5-fold higher, 40 µM
- Clc1cccc(N2CCNCC2)c1 [CHLOROPHENYLPIPERAZINE] — within 1.5-fold, 18 µM
- COc1cccc(N2CCNC(CNC(=O)c3ccc(NS(C)(=O)=O)cc3)C2)c1 (configuration not stated) — 4.6-fold lower, 3.5 µM
- O=C(NCC1CN(c2ccccc2)CCN1)c1ccc(-n2ccnc2)cc1 (configuration not stated) — 3.7-fold lower, 4.3 µM
- O=C(NCC1CN(c2ccccc2)CCN1)c1ccccc1 (configuration not stated) — 2.6-fold lower, 6.2 µM
- CS(=O)(=O)Nc1ccc(OCC2CN(c3ccccc3)CCN2)cc1 (configuration not stated) — 3.6-fold lower, 4.5 µM
- CS(=O)(=O)Nc1ccc(C(=O)NCC2CN(c3ccccc3)CCN2)cc1 (configuration not stated) — 4.7-fold lower, 3.4 µM
- Clc1ccc(N2CCNCC2)cc1 — 4.4-fold higher, 70 µM
- COc1ccccc1N1CCNCC1 — 2.1-fold higher, 34 µM
- CN(c1ccc(C(=O)NCC2CN(c3ccccc3)CCN2)cc1)S(C)(=O)=O (configuration not stated) — 3.7-fold lower, 4.3 µM
- COc1cccc(N2CCNCC2)c1 — 1.8-fold higher, 29 µM
- Cc1ccccc1N1CCNCC1 — 1.8-fold higher, 29 µM
- CS(=O)(=O)Nc1ccc(C(=O)NCC2CNCCN2c2ccccc2)cc1 (configuration not stated) — 1.9-fold higher, 31 µM
- COc1ccc(N2CCNCC2)cc1 — higher, > 100 µM
- CS(=O)(=O)Nc1ccc(NCC2CN(c3ccccc3)CCN2)cc1 (configuration not stated) — 16-fold lower, 1 µM
- COc1ccccc1N1CCNC(CNC(=O)c2ccc(NS(C)(=O)=O)cc2)C1 (configuration not stated) — 25-fold lower, 0.63 µM
- CS(=O)(=O)Nc1ccc(NCC2CNCCN2c2ccccc2)cc1 (configuration not stated) — 2.6-fold higher, 42 µM

Species: Canis familiaris
Experiment: Concentration necessary to prolong APD at 95% repolarization by 20% from control.
Type: functional, Canis lupus familiaris
Conditions: not given
How it was run: (§1)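 Concentration giving a 20% prolongation of action potential duration at 95% repolarization versus control, with Vmax monitored as a class I index. Values are the log mean of n experiments with range; concentrations went up to 30 µM.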

Point of comparison: `CS(=O)(=O)Nc1ccc(NC(=O)C2CN(c3ccccc3)CCN2)cc1` (configuration not stated), “C20 APD95” value 21 µM. Against it:
- CS(=O)(=O)Nc1ccc(CNCC2CN(c3ccccc3)CCN2)cc1 (configuration not stated) — 52-fold lower, 0.4 µM
- CS(=O)(=O)Nc1ccc(C(=O)NCC2CN(c3cccc(Cl)c3)CCN2)cc1 (configuration not stated) — 26-fold lower, 0.8 µM
- COc1cccc(N2CCNC(CNC(=O)c3ccc(NS(C)(=O)=O)cc3)C2)c1 (configuration not stated) — 8.4-fold lower, 2.5 µM
- O=C(NCC1CN(c2ccccc2)CCN1)c1ccc(-n2ccnc2)cc1 (configuration not stated) — 23-fold lower, 0.9 µM
- CS(=O)(=O)Nc1ccc(OCC2CN(c3ccccc3)CCN2)cc1 (configuration not stated) — 21-fold lower, 1 µM
- CS(=O)(=O)Nc1ccc(C(=O)NCC2CN(c3ccccc3)CCN2)cc1 (configuration not stated) — 26-fold lower, 0.8 µM
- CC(C)NCC(O)c1ccc(NS(C)(=O)=O)cc1 (configuration not stated) [SOTALOL] — within 1.5-fold, 18 µM
- CS(=O)(=O)Nc1ccc(C(=O)NCC2CNCCN2c2ccccc2)cc1 (configuration not stated) — 6.6-fold lower, 3.2 µM
- CS(=O)(=O)Nc1ccc(NCC2CN(c3ccccc3)CCN2)cc1 (configuration not stated) — 10-fold lower, 2 µM
- COc1ccccc1N1CCNC(CNC(=O)c2ccc(NS(C)(=O)=O)cc2)C1 (configuration not stated) — within 1.5-fold, 18 µM
- CS(=O)(=O)Nc1ccc(NCC2CNCCN2c2ccccc2)cc1 (configuration not stated) — 2.3-fold lower, 9.2 µM

Species: Canis familiaris
Experiment: Concentration necessary to prolong APD at 95% repolarization by 20% from control; Not Reached at 30 uM
Type: functional
Conditions: Canis lupus familiaris
How it was run: as §1

In the case of `O=C(NCC1CN(c2ccccc2)CCN1)c1ccccc1` (configuration not stated), the “C20 APD95” value is reported as “inactive”.
In the case of `CN(c1ccc(C(=O)NCC2CN(c3ccccc3)CCN2)cc1)S(C)(=O)=O` (configuration not stated), the “C20 APD95” value is reported as “inactive”.

Species: Canis familiaris
Experiment: Compound was evaluated for Cardiac output in dog
Type: functional, Canis lupus familiaris
Conditions: not given
How it was run: (§2)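 Pentobarbital-anesthetized mongrel dogs (n = 4) received a 10 mg/kg iv dose over 5 min. Haemodynamic parameters were recorded 15 min after dosing, as change from pre-dose.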

Point of comparison: `CC(C)NCC(O)c1ccc(NS(C)(=O)=O)cc1` (configuration not stated) [SOTALOL], Cardiac output -44. Against it:
- CS(=O)(=O)Nc1ccc(C(=O)NCC2CN(c3ccccc3)CCN2)cc1 (configuration not stated) — higher, -14

Species: Canis familiaris
Experiment: Compound was evaluated for change in Heart rate in dog
Type: functional, Canis lupus familiaris
Conditions: not given
How it was run: as §2

Point of comparison: `CC(C)NCC(O)c1ccc(NS(C)(=O)=O)cc1` (configuration not stated) [SOTALOL], HR -39. Against it:
- CS(=O)(=O)Nc1ccc(C(=O)NCC2CN(c3ccccc3)CCN2)cc1 (configuration not stated) — higher, 38

Species: Canis familiaris
Experiment: Peak range of change in left ventricular pressure in dog
Type: functional, Canis lupus familiaris, Heart left ventricle
Conditions: not given
How it was run: as §2

Point of comparison: `CC(C)NCC(O)c1ccc(NS(C)(=O)=O)cc1` (configuration not stated) [SOTALOL], LV -33. Against it:
- CS(=O)(=O)Nc1ccc(C(=O)NCC2CN(c3ccccc3)CCN2)cc1 (configuration not stated) — higher, 3

Tested on: Canis familiaris
Experiment: number of effected animals / number of tested animals at 3 mg/kg in a halothane / epinephrine model
Type: functional, Canis lupus familiaris
Conditions: not given
How it was run: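 Halothane-anesthetized dogs received compound as a 10-min iv infusion at 3 mg/kg. Thirty minutes later, epinephrine was infused at 1.5 µg/kg per min for 15 min. Protection meant no SVT/VF during the whole epinephrine infusion; reported as protected/tested.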

Point of comparison: `CS(=O)(=O)Nc1ccc(C(=O)NCC2CN(c3ccccc3)CCN2)cc1` (configuration not stated), No. effective 5. Against it:
- CC(C)NCC(O)c1ccc(NS(C)(=O)=O)cc1 (configuration not stated) [SOTALOL] — higher, 6

Species: Canis familiaris
Experiment: Compound was evaluated for Mean arterial pressure in dog
Type: functional, Canis lupus familiaris, Artery
Conditions: not given
How it was run: as §2

Point of comparison: `CS(=O)(=O)Nc1ccc(C(=O)NCC2CN(c3ccccc3)CCN2)cc1` (configuration not stated), MAP 5. Against it:
- CC(C)NCC(O)c1ccc(NS(C)(=O)=O)cc1 (configuration not stated) [SOTALOL] — lower, -26

Species: Canis familiaris
Experiment: Compound was evaluated for Total peripheral resistance in dog
Type: functional, Canis lupus familiaris
Conditions: not given
How it was run: as §2

Point of comparison: `CS(=O)(=O)Nc1ccc(C(=O)NCC2CN(c3ccccc3)CCN2)cc1` (configuration not stated), TPR 22. Against it:
- CC(C)NCC(O)c1ccc(NS(C)(=O)=O)cc1 (configuration not stated) [SOTALOL] — higher, 41

Species: Canis familiaris
Experiment: Number of active animals / number of tested animals in programmed electrical stimulation model (PES)
Type: functional, Canis lupus familiaris
Conditions: not given
How it was run: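 Conscious dogs studied by programmed electrical stimulation 3-8 days after occlusion/reperfusion infarction. Two control SVT/VF inductions were made first, with VF ended by DC countershock and SVT by burst pacing. Reinduction was tried after iv compound; an animal counted as protected if SVT/VF could not be induced.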

Point of comparison: `CS(=O)(=O)Nc1ccc(C(=O)NCC2CN(c3ccccc3)CCN2)cc1` (configuration not stated), No. active 6. Against it:
- CC(C)NCC(O)c1ccc(NS(C)(=O)=O)cc1 (configuration not stated) [SOTALOL] — higher, 7
